Activity calls are given as the source filed them. No cut-off for these calls is given here.
What was measured:
[1] = system: SiHa; assay: Cytotoxicity against human SiHa cells under hypoxic condition assessed as inhibition of cell proliferation after 4 hrs; assay type: functional, cell-based
Method in brief: (§1)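 Log-phase monolayers were exposed to drug for 4 h, aerobic (20% O2) for line 5 and anoxic (<20 ppm O2) for line 4. Cell density was read by sulforhodamine B staining 5 days later. IC50 was interpolated as the concentration reducing density to 50% of same-plate controls; mean ± SEM of 3–9 experiments.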

[2] = system: HT-29; assay: Cytotoxicity against human HT-29 cells under hypoxic condition assessed as inhibition of cell proliferation after 4 hrs by SRB method; assay type: functional, cell-based; conditions: HT-29, 4 h
Method in brief: (§2)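 Log-phase monolayers were exposed 4 h under 20% O₂ or anoxia (<20 ppm O₂), then stained with sulforhodamine B 5 days later. IC50, interpolated as the concentration reducing cell density to 50% of same-plate controls, is given as mean of 3−9 experiments. HCR = IC50(oxic)/IC50(hypoxic), taken as the mean of intraexperiment ratios from 3−6 experiments.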

[3] = system: HT-29; assay: Cytotoxicity against human HT-29 cells under oxic condition assessed as inhibition of cell proliferation after 4 hrs by SRB method; assay type: functional, cell-based; conditions: HT-29, 4 h; method in brief: as §2
[4] = system: HT-29; assay: Ratio of IC50 for human HT-29 cells under oxic condition to IC50 for human HT-29 cells under hypoxic condition; assay type: functional; method in brief: as §2
[5] = system: SiHa; assay: Cytotoxicity against human SiHa cells under oxic condition assessed as inhibition of cell proliferation after 4 hrs; assay type: functional, cell-based; method in brief: as §1
[6] = system: SiHa; assay: Antitumor activity against human SiHa cells xenografted in immunocompromized gamma irradiated mouse assessed as log cell kill at 42 umol/kg, iv tumor excised post 18 hrs followed by culturing for 14 days under hypoxic condition; assay type: functional
Method in brief: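 Male immunocompromised mice bearing subcutaneous tumours (10^7 cultured cells), randomized at 8–10 mm mean diameter. Compound in PBS with 4 equiv sodium bicarbonate given iv (tail vein), alone or 5 min after 15 Gy whole-body cobalt-60 γ-irradiation, which sterilizes oxygenated cells. Tumours excised 18 h after dosing and plated for clonogens for 14 days. n = 3 (vehicle or compound alone) or 5 (irradiated groups).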

[7] = system: SiHa; assay: Antitumor activity against human SiHa cells xenografted in immunocompromized mouse assessed as number of colony forming cells per gram of tumor tissue at 42 umol/kg, iv tumor excised post 18 hrs followed by culturing for 14 days; assay type: functional
Method in brief: (§3)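 SiHa tumours grown subcutaneously in male mice from 10⁷ cultured cells; randomized at 8−10 mm mean diameter. Compound in phosphate-buffered saline with 4 equiv sodium bicarbonate, given via tail vein at the stated dose, alone or 5 min after 15 Gy whole-body cobalt-60 γ irradiation. Tumours excised 18 h after dosing, cells cultured 14 days for clonogens. Groups of 3 (drug alone) or 5 (radiation + drug).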

[8] = system: NCI-H460; assay: Toxicity in human H460 cells xenografted immunocompromized mouse at 75 umol/kg, iv; conditions: in vivo
[9] = system: SiHa; assay: Antitumor activity against human SiHa cells xenografted in immunocompromized gamma irradiated mouse assessed as number of colony forming cells per gram of tumor tissue at 42 umol/kg, iv tumor excised post 18 hrs followed by culturing for 14 days; assay type: functional; method in brief: as §3
[10] = system: SiHa; assay: Cytotoxicity against human SiHa cells under hypoxic condition assessed as after 4 hrs by clonogenic assay; assay type: functional, cell-based
Method in brief: (§4)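 Cells were exposed to drug in duplicate for 4 h at 37 °C, either aerobic (95% air, 5% CO₂) or in an anaerobic chamber (<0.001% O₂). Medium was αMEM + 10% FCS with added glucose (final 17 mmol/L) and 200 μmol/L 2′-deoxycytidine. Cells were then trypsinized and plated; colonies >50 cells were counted after 14 days (methylene blue). C10 = concentration giving 10% survival vs controls; HCR = C10(oxic)/C10(hypoxic).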

[11] = system: SiHa; assay: Cytotoxicity against human SiHa cells under oxic condition after 4 hrs by clonogenic assay; assay type: functional, cell-based; method in brief: as §4

| SMILES | IC50 [1] [µM] | IC50 [2] [µM] | IC50 [3] [µM] | Ratio IC50 [4] | IC50 [5] [µM] | LCK [6] | log10cfu [7] | Activity [8] | log10cfu [9] | Activity [10] | Activity [11] |
| --- | --- | --- | --- | --- | --- | --- | --- | --- | --- | --- | --- |
| COc1ccc(/C=C/C(=O)N2CC(COS(=O)(=O)Cc3ccccc3)c3c2cc([N+](=O)[O-])c2cc(S(=O)(=O)NCCO)ccc32)cc1 (stereo not given) | 0.37 | 0.95 | 47 | 50 | 7.3 | – | – | – | – | – | – |
| COc1cc2cc(C(=O)N3CC(COS(=O)(=O)Cc4ccccc4)c4c3cc([N+](=O)[O-])c3cc(C(=O)NCCOP(=O)(O)O)ccc43)[nH]c2c(OC)c1OC (stereo not given) | – | – | – | – | – | 1.78 | 6.71 | Non-toxic | 3.62 | – | – |
| COc1cc2cc(C(=O)N3CC(CCl)c4c3cc([N+](=O)[O-])c3cc(S(=O)(=O)NCCOP(=O)(O)O)ccc43)[nH]c2c(OC)c1OC (stereo not given) | – | – | – | – | – | 0.54 | – | – | – | – | – |
| COc1ccc(/C=C/C(=O)N2CC(COS(=O)(=O)Cc3ccccc3)c3c2cc([N+](=O)[O-])c2cc(S(=O)(=O)NCCOP(=O)(O)O)ccc32)cc1 (stereo not given) | – | – | – | – | – | 0.78 | 6.74 | – | 4.32 | – | – |
| CN(C)CCOc1ccc2[nH]c(C(=O)N3CC(COS(=O)(=O)Cc4ccccc4)c4c3cc([N+](=O)[O-])c3cc(C(N)=O)ccc43)cc2c1 (stereo not given) | 0.12 | 0.038 | 2.2 | 58 | 0.53 | – | – | – | – | – | – |
| COc1cc2cc(C(=O)N3CC(COS(=O)(=O)Cc4ccccc4)c4c3cc([N+](=O)[O-])c3cc(S(=O)(=O)NCCO)ccc43)[nH]c2c(OC)c1OC (stereo not given) | 0.11 | 0.36 | 8.4 | 23 | 0.94 | – | – | – | – | – | – |
| COc1ccc(/C=C/C(=O)N2CC(COS(=O)(=O)Cc3ccccc3)c3c2cc([N+](=O)[O-])c2cc(C#N)ccc32)cc1O (stereo not given) | 0.019 | 0.62 | 3.4 | 5.4 | 0.57 | – | – | – | – | Active | Active |
| CN(C)CCOc1ccc2[nH]c(C(=O)N3CC(COS(C)(=O)=O)c4c3cc([N+](=O)[O-])c3cc(S(=O)(=O)NCCO)ccc43)cc2c1 (stereo not given) | 0.38 | 2.2 | 13 | 7.4 | 4.1 | – | – | – | – | – | – |
| O=C(c1cc2cc(OCCN3CCOCC3)ccc2[nH]1)N1CC(COS(=O)(=O)Cc2ccccc2)c2c1cc([N+](=O)[O-])c1cc(S(=O)(=O)NCCOP(=O)(O)O)ccc21 (stereo not given) | – | – | – | – | – | 0.34 | 7.08 | – | 4.76 | – | – |
| COc1cc2cc(C(=O)N3CC(COS(=O)(=O)Cc4ccccc4)c4c3cc([N+](=O)[O-])c3cc(C(=O)NCCO)ccc43)[nH]c2c(OC)c1OC (stereo not given) | 0.16 | 0.61 | 15 | 13 | 0.9 | – | – | – | – | – | – |
| CN(C)CCOc1ccc2[nH]c(C(=O)N3CC(COS(C)(=O)=O)c4c3cc([N+](=O)[O-])c3cc(S(=O)(=O)NCCOP(=O)(O)O)ccc43)cc2c1 (stereo not given) | – | – | – | – | – | 0.33 | 7.18 | Non-toxic | 4.65 | – | – |
| N#Cc1ccc2c3c(cc([N+](=O)[O-])c2c1)N(C(=O)c1cc2cc(OCCO)ccc2[nH]1)CC3COS(=O)(=O)Cc1ccccc1 (stereo not given) | 0.035 | 0.49 | 2.5 | 5.2 | 0.71 | – | – | – | – | – | – |
| CN(C)CCOc1ccc2[nH]c(C(=O)N3CC(CCl)c4c3cc([N+](=O)[O-])c3cc(C(=O)NCCO)ccc43)cc2c1 (stereo not given) | 0.24 | 0.11 | 12 | 485 | 4.2 | – | – | – | – | – | – |
| CN(C)CCOc1ccc2[nH]c(C(=O)N3CC(COS(=O)(=O)Cc4ccccc4)c4c3cc([N+](=O)[O-])c3cc(C(=O)NCCO)ccc43)cc2c1 (stereo not given) | 0.21 | 0.57 | 4.3 | 12 | 2.3 | – | – | – | – | Active | Active |
| CN(C)CCOc1ccc2[nH]c(C(=O)N3CC(COS(=O)(=O)Cc4ccccc4)c4c3cc([N+](=O)[O-])c3cc(C(=O)NCCOP(=O)(O)O)ccc43)cc2c1 (stereo not given) | – | – | – | – | – | 0.98 | 6.92 | Non-toxic | 4.42 | – | – |
| O=C(c1cc2cc(OCCN3CCOCC3)ccc2[nH]1)N1CC(COS(=O)(=O)Cc2ccccc2)c2c1cc([N+](=O)[O-])c1cc(S(=O)(=O)NCCO)ccc21 (stereo not given) | 0.039 | > 20 | 50 | <2.5 | 23 | – | – | – | – | – | – |
| COc1cc2cc(C(=O)N3CC(COS(C)(=O)=O)c4c3cc([N+](=O)[O-])c3cc(S(=O)(=O)NCCO)ccc43)[nH]c2c(OC)c1OC (stereo not given) | 2.1 | 14 | 14 | 8.6 | 6.3 | – | – | – | – | – | – |
| COc1ccc(/C=C/C(=O)N2CC(COS(=O)(=O)Cc3ccccc3)c3c2cc([N+](=O)[O-])c2cc(C(N)=O)ccc32)cc1O (stereo not given) | 0.096 | 0.43 | 4.6 | 21 | 2.1 | – | – | – | – | Active | Active |
| COc1cc2cc(C(=O)N3CC(COS(=O)(=O)Cc4ccccc4)c4c3cc([N+](=O)[O-])c3cc(S(=O)(=O)NCCOP(=O)(O)O)ccc43)[nH]c2c(OC)c1OC (stereo not given) | – | – | – | – | – | 2.71 | 6.53 | – | 2.39 | – | – |
| COc1ccc(/C=C/C(=O)N2CC(COS(C)(=O)=O)c3c2cc([N+](=O)[O-])c2cc(S(=O)(=O)NCCO)ccc32)cc1 (stereo not given) | 0.32 | 4.1 | 26 | 31 | 11 | – | – | – | – | – | – |
| CN(C)CCOc1ccc2[nH]c(C(=O)N3CC(CCl)c4c3cc([N+](=O)[O-])c3cc(C(=O)NCCOP(=O)(O)O)ccc43)cc2c1 (stereo not given) | – | – | – | – | – | 2.21 | 6.56 | – | 3.11 | – | – |
| CN(C)CCOc1ccc2[nH]c(C(=O)N3CC(COS(=O)(=O)Cc4ccccc4)c4c3cc([N+](=O)[O-])c3cc(S(=O)(=O)NCCOP(=O)(O)O)ccc43)cc2c1 (stereo not given) | – | – | – | – | – | 0.18 | 6.92 | – | 4.92 | – | – |
| CN(C)CCOc1ccc2[nH]c(C(=O)N3CC(COS(=O)(=O)Cc4ccccc4)c4c3cc([N+](=O)[O-])c3cc(S(N)(=O)=O)ccc43)cc2c1 (stereo not given) | 0.045 | 0.09 | 1.6 | 18 | 0.37 | – | – | – | – | – | – |
| CN(C)CCOc1ccc2[nH]c(C(=O)N3CC(COS(=O)(=O)Cc4ccccc4)c4c3cc([N+](=O)[O-])c3cc(S(=O)(=O)NCCO)ccc43)cc2c1 (stereo not given) | 0.055 | 3.9 | 38 | 9.7 | 4.5 | – | – | – | – | – | – |
| COc1ccc(/C=C/C(=O)N2CC(COS(C)(=O)=O)c3c2cc([N+](=O)[O-])c2cc(S(=O)(=O)NCCOP(=O)(O)O)ccc32)cc1 (stereo not given) | – | – | – | – | – | 0.71 | 7.09 | Non-toxic | 4.75 | – | – |
| NC(=O)c1ccc2c3c(cc([N+](=O)[O-])c2c1)N(C(=O)c1cc2cc(OCCOP(=O)(O)O)ccc2[nH]1)CC3COS(=O)(=O)Cc1ccccc1 (stereo not given) | – | – | – | – | – | 0.37 | 6.91 | Non-toxic | 5.09 | – | – |
| COc1cc2cc(C(=O)N3CC(CCl)c4c3cc([N+](=O)[O-])c3cc(C(=O)NCCO)ccc43)[nH]c2c(OC)c1OC (stereo not given) | – | 3.2 | 5.7 | 1.7 | – | – | – | – | – | – | – |
| COc1cc2cc(C(=O)N3CC(COS(=O)(=O)Cc4ccccc4)c4c3cc([N+](=O)[O-])c3cc(C#N)ccc43)[nH]c2c(OC)c1OC (stereo not given) | 0.026 | 0.043 | 2.6 | 94 | 0.65 | – | – | – | – | – | – |
